The source made the active and inactive calls. No cut-off for these calls is given here.
Tests used:
[1] = test system: Mus musculus; assay: Compound was tested for the neuroleptic activity as measured by it's antagonism of d-amphetamine induced lethality in grouped mice(GAL) when administered perorally; 1-15; format: functional; details: po
[2] = test system: Rattus norvegicus; assay: Reduction in motor activity in rats following p.o. administration.; format: functional
Procedure, shortened: (§1)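 Rats in groups of five given graded oral doses. Locomotor activity counted per rat over 5 min at the time of peak effect, which was set earlier with a selected dose. MDD50 is the dose giving 50% reduction versus controls, taken from linear regression.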

[3] = test system: Mus musculus; assay: Minimum effective dose causing antagonism of tetrabenazine induced depression in mice was determined when administered perorally; Inactive; format: functional, organism-based
[4] = test system: Mus musculus; assay: Compound was tested for the neuroleptic activity as measured by it's antagonism of d-amphetamine induced lethality in grouped mice(GAL) when administered perorally; Inactive; format: functional, organism-based
[5] = test system: Mus musculus; assay: Inhibition of tetrabenazine induced depression in mice was following p.o. administration; Inactive.; format: functional, organism-based
[6] = test system: Mus musculus; assay: Compound was tested for the neuroleptic activity as measured by it's antagonism of d-amphetamine induced lethality in grouped mice(GAL) when administered perorally; 1.4-3.1; format: functional; details: po
[7] = test system: Mus musculus; assay: Compound was tested for the neuroleptic activity as measured by it's antagonism of d-amphetamine induced lethality in grouped mice(GAL) when administered perorally; 3.2-5.5; format: functional; details: po
[8] = test system: Mus musculus; assay: Compound was tested for the neuroleptic activity as measured by it's antagonism of d-amphetamine induced lethality in grouped mice(GAL) when administered perorally; 2.5-3.9; format: functional; details: po
[9] = test system: Mus musculus; assay: Minimum effective dose causing antagonism of tetrabenazine induced depression in mice was determined when administered perorally; format: functional; details: po, read-out: MED
[10] = test system: Mus musculus; assay: Compound was tested for the neuroleptic activity as measured by it's antagonism of d-amphetamine induced lethality in grouped mice(GAL) when administered perorally; Inactive at 20 mg/kg; format: functional, organism-based; set-up: dose 20 mg/kg
[11] = test system: Mus musculus; assay: Compound was tested for the neuroleptic activity as measured by it''s antagonism of d-amphetamine induced lethality in grouped mice(GAL) when administered perorally; Inactive at 20 mg/kg; format: functional, organism-based; set-up: dose 20 mg/kg
[12] = test system: Mus musculus; assay: Compound was tested for the neuroleptic activity as measured by it's antagonism of d-amphetamine induced lethality in grouped mice(GAL) when administered perorally; 5.1-9; format: functional; details: po
[13] = test system: Rattus norvegicus; assay: Dose causing 50% reduction of motor activity in rats was measured when administered perorally; Inactive at 50 mg/kg; format: functional, organism-based; set-up: dose 50 mg/kg; procedure, shortened: as §1
[14] = test system: Mus musculus; assay: Compound was tested for the neuroleptic activity as measured by it's antagonism of d-amphetamine induced lethality in grouped mice(GAL) when administered perorally; format: functional; details: po
[15] = test system: Mus musculus; assay: Minimum effective dose causing antagonism of tetrabenazine induced depression in mice was determined when administered perorally; Inactive at 25 mg/kg; format: functional, organism-based; set-up: dose 25 mg/kg
[16] = test system: Mus musculus; assay: Compound was tested for the neuroleptic activity as measured by it's antagonism of d-amphetamine induced lethality in grouped mice(GAL) when administered perorally; 2.4-5.6; format: functional; details: po
[17] = test system: Mus musculus; assay: Compound was tested for the neuroleptic activity as measured by it's antagonism of d-amphetamine induced lethality in grouped mice(GAL) when administered perorally; 0.4-3.1; format: functional; details: po
[18] = test system: Mus musculus; assay: Compound was tested for the neuroleptic activity as measured by it's antagonism of d-amphetamine induced lethality in grouped mice(GAL) when administered perorally; 9-33; format: functional; details: po

## CCN1CCN(C2=Nc3cc(C)ccc3Oc3cscc32)CC1
[1]
  ED50: 3.9 mg/kg
[2]
  MDD50: <50 mg/kg
[3]
  MED: inactive

## CN1CCN(C2=Nc3cc(Cl)ccc3Sc3cscc32)CC1
[4]
  ED50: inactive
[5]
  MED: inactive

## OCCN1CCN(C2=Nc3cc(Cl)ccc3Oc3cscc32)CC1
[6]
  ED50: 2 mg/kg
[2]
  MDD50: 19.2 mg/kg
[5]
  MED: inactive

## CN1CCN(C2=Nc3cc(Cl)ccc3Nc3ccccc32)CC1 [CLOZAPINE]
[7]
  ED50: 4.2 mg/kg
[2]
  MDD50: 21 mg/kg
[5]
  MED: inactive

## CN1CCN(C2=Nc3cc(Br)ccc3Oc3cscc32)CC1
[2]
  MDD50: 16.4 mg/kg
[8]
  ED50: 3.1 mg/kg
[5]
  MED: inactive

## CN1CCN(C2=Nc3ccccc3Sc3c2csc3Cl)CC1
[9]
  minimal effective dose: 1.6 mg/kg
[10]
  ED50: inactive

## CN1CCN(C2=Nc3cscc3N(C)c3ccc(Cl)cc32)CC1
[9]
  minimal effective dose: 1.56 mg/kg
[11]
  ED50: inactive
[2]
  MDD50: 4.1 mg/kg

## Cc1cc2c(cc1C)Sc1cscc1C(N1CCN(C)CC1)=N2
[4]
  ED50: inactive
[5]
  MED: inactive

## CCN1CCN(C2=Nc3cc(Cl)ccc3Oc3cscc32)CC1
[12]
  ED50: 6.8 mg/kg
[2]
  MDD50: <50 mg/kg
[5]
  MED: inactive

## CN1CCN(C2=Nc3cscc3N(C)c3ccc(F)cc32)CC1
[4]
  ED50: inactive
[9]
  minimal effective dose: 6.25 mg/kg

## OCCN1CCN(C2=Nc3ccccc3Oc3c2csc3Cl)CC1
[13]
  MDD50: inactive
[14]
  ED50: < 10 mg/kg
[5]
  MED: inactive

## CN1CCN(C2=Nc3ccccc3Oc3cscc32)CC1
[14]
  ED50: 1.4 mg/kg
[2]
  MDD50: 1.3 mg/kg
[15]
  MED: inactive

## Cc1ccc2c(c1)N=C(N1CCN(C)CC1)c1cscc1O2
[16]
  ED50: 3.6 mg/kg
[2]
  MDD50: 5.96 mg/kg
[3]
  MED: inactive

## COc1ccc2c(c1)N=C(N1CCN(C)CC1)c1cscc1O2
[4]
  ED50: inactive

## OCCN1CCN(C2=Nc3ccccc3Oc3cscc32)CC1
[14]
  ED50: < 10 mg/kg
[2]
  MDD50: 5.4 mg/kg
[5]
  MED: inactive

## Cc1cccc2c1N=C(N1CCN(C)CC1)c1cscc1O2
[17]
  ED50: 1.2 mg/kg
[2]
  MDD50: >50 mg/kg
[5]
  MED: inactive

## CN1CCN(C2=Nc3cscc3Nc3ccc(F)cc32)CC1
[18]
  ED50: 17.5 mg/kg
[5]
  MED: inactive

From ChEMBL document CHEMBL1121779, “Thiophene systems. 5. Thieno[3,4-b][1,5]benzoxazepines, thieno[3,4-b][1,5]benzothiazepines, and thieno[3,4-b][1,4]benzodiazepines as potential central nervous system agents” (1981)
